The test system of test [1] is NIH3T3. The test can be described thus: Effect on Npas4 mRNA level in mouse NIH3T3 cells at 10 nM after 24 hrs by microarray analysis relative to control. Format: functional. A digest of the protocol:
(§1)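 NIH3T3 cells, in triplicate, mock-treated or treated with 10 nM, 100 nM or 1 µM for 24 h. Total RNA hybridized to MEEBO oligonucleotide arrays. Differentially expressed genes identified by unpaired two-class SAM against mock-treated samples, FDR ≤27.5%. Fold change reported.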

Test [2] deals with NIH3T3. The test can be described thus: Stability of FKBP12 L50A mutant-C terminus of YFP fusion protein expressed in NIH3T3 cells assessed as mean fluorescence intensity at 1 uM after 24 hrs by flow cytometry. Format: cell-based. A digest of the protocol:
(§2)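 FKBP mutants (all carrying F36V) fused to the N- or C-terminus of YFP and stably transduced into NIH3T3 cells by MMLV retrovirus (clonally mixed populations). Cells split, mock-treated or given 1 µM for 24 h. YFP read by flow cytometry, 10,000 events. MFI normalized to parent F36V-YFP cells given 1 µM; mean of three experiments ±SEM.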
On the technique in general: Flow cytometry measures light scatter and fluorescence of single cells or particles in a stream.

The nature of test [3]: Displacement of fluorescein-SLF from FKBP12 L50A mutant-GST fusion protein by fluorescence polarization assay.
Test [4] has as its system NIH3T3. The test can be described thus: Stability of FKBP12 V2A mutant-C terminus of YFP fusion protein expressed in NIH3T3 cells assessed as mean fluorescence intensity at 1 uM after 24 hrs by flow cytometry. Format: cell-based. A digest of the protocol: as §2
Test [5] concerns NIH3T3. The test can be described thus: Effect on Tcfe3 mRNA level in mouse NIH3T3 cells at 1 uM after 24 hrs by microarray analysis relative to control. Format: functional. An outline of the steps:
as §1

The test system of test [6] is NIH3T3. The test can be described thus: Stability of FKBP12 L106A mutant-N terminus of YFP fusion protein expressed in NIH3T3 cells assessed as mean fluorescence intensity at 1 uM after 24 hrs by flow cytometry. In kind it is cell-based. An outline of the steps:
as §2

Test [7] in a line: (§3) Stability of FKBP12 V2A mutant-YFP fusion protein expressed in NIH3T3 cells after 24 hrs by flow cytometry. Format: cell-based. A digest of the protocol:
(§4)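 Retrovirally transduced NIH3T3 cells stably expressing V2A-YFP, plated at 1 × 10^5 cells/well and dosed with 3-fold dilutions (10 µM to 1 nM, or 10 µM to 300 nM) for 24 h. Cells trypsinized, resuspended in PBS, YFP read by flow cytometry (10,000 events). Average MFI ±SEM relative to F36V protein; EC50 from dose curve.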

Test [8] concerns NIH3T3. In words: Stability of FKBP12 V2A/17V mutant-N terminus of YFP fusion protein expressed in NIH3T3 cells assessed as mean fluorescence intensity at 1 uM after 24 hrs by flow cytometry relative to FKBP12 F36V mutant. In kind it is cell-based. A digest of the protocol:
as §2

The nature of test [9]: Displacement of fluorescein-SLF from FKBP12 F36V mutant-GST fusion protein by fluorescence polarization assay. On the technique in general: In fluorescence polarisation assays a small probe gives low polarisation when free and higher when bound to something large.
Test [10] concerns NIH3T3. In words: Stability of FKBP12 V2A mutant-N terminus of YFP fusion protein expressed in NIH3T3 cells assessed as mean fluorescence intensity at 1 uM after 24 hrs by flow cytometry relative to FKBP12 F36V mutant. In kind it is cell-based. An outline of the steps:
as §2

Test [11] in a line: Displacement of fluorescein-SLF from FKBP12 F36V mutant by fluorescence polarization assay.
Test [12] concerns NIH3T3. The test can be described thus: Stability of FKBP12 V2A mutant-N terminus of YFP fusion protein expressed in NIH3T3 cells assessed as mean fluorescence intensity at 1 uM after 24 hrs by flow cytometry. In kind it is cell-based. An outline of the steps:
as §2

Test [13] concerns NIH3T3. The test can be described thus: Stability of FKBP12 V2A/V4A mutant-N terminus of YFP fusion protein expressed in NIH3T3 cells assessed as mean fluorescence intensity at 1 uM after 24 hrs by flow cytometry relative to FKBP12 F36V mutant. Format: cell-based. An outline of the steps:
as §2

Test [14] relates to NIH3T3. The test can be described thus: Effect on 4930422M22Rik mRNA level in mouse NIH3T3 cells at 10 nM after 24 hrs by microarray analysis relative to control. Format: functional. A digest of the protocol: as §1
Test [15] concerns NIH3T3. In words: Stability of FKBP12 V4A mutant-N terminus of YFP fusion protein expressed in NIH3T3 cells assessed as mean fluorescence intensity at 1 uM after 24 hrs by flow cytometry relative to FKBP12 F36V mutant. In kind it is cell-based. An outline of the steps: as §2
In test [16] the test system is NIH3T3. In words: Stability of FKBP12 F36V mutant-C terminus of YFP fusion protein expressed in NIH3T3 cells assessed as mean fluorescence intensity at 1 uM after 24 hrs by flow cytometry. In kind it is cell-based. An outline of the steps:
as §2

In test [17] the test system is NIH3T3. In words: Effect on MtCrVgp3 mRNA level in mouse NIH3T3 cells at 10 nM after 24 hrs by microarray analysis relative to control. To be noted: in the assay text read “at 1 uM” for “at 10 nM”. In kind it is functional. A digest of the protocol: as §1
Test [18] has as its system NIH3T3. In words: Stability of FKBP12 V2A/V4A/17V mutant-N terminus of YFP fusion protein expressed in NIH3T3 cells assessed as mean fluorescence intensity at 1 uM after 24 hrs by flow cytometry relative to FKBP12 F36V mutant. Format: cell-based. An outline of the steps:
as §2

Test [19] concerns NIH3T3. The test can be described thus: Stability of FKBP12 L50A mutant-N terminus of YFP fusion protein expressed in NIH3T3 cells assessed as mean fluorescence intensity at 1 uM after 24 hrs by flow cytometry. In kind it is cell-based. A digest of the protocol: as §2
For test [20], the system named is NIH3T3. The test can be described thus: Stability of FKBP12 F36V mutant-N terminus of YFP fusion protein expressed in NIH3T3 cells assessed as mean fluorescence intensity at 1 uM after 24 hrs by flow cytometry. In kind it is cell-based. A digest of the protocol: as §2
For test [21], the system named is NIH3T3. The test can be described thus: Stability of FKBP12 17V mutant-N terminus of YFP fusion protein expressed in NIH3T3 cells assessed as mean fluorescence intensity at 1 uM after 24 hrs by flow cytometry relative to FKBP12 F36V mutant. In kind it is cell-based. An outline of the steps: as §2
Test [22] in a line: Displacement of fluorescein-SLF from FKBP12 V2A mutant-GST fusion protein by fluorescence polarization assay.
The test system of test [23] is NIH3T3. In words: Effect on A430110N23 mRNA level in mouse NIH3T3 cells at 10 nM after 24 hrs by microarray analysis relative to control. In kind it is functional. A digest of the protocol:
as §1

The subject of test [24] is NIH3T3. The test can be described thus: Effect on Csnkle mRNA level in mouse NIH3T3 cells at 1 uM after 24 hrs by microarray analysis relative to control. In kind it is functional. A digest of the protocol: as §1
A short description of test [25]: Displacement of fluorescein-SLF from FKBP12 L106A mutant-GST fusion protein by fluorescence polarization assay.
Test [26] has as its system NIH3T3. In words: Stability of FKBP12 V4A/17V mutant-N terminus of YFP fusion protein expressed in NIH3T3 cells assessed as mean fluorescence intensity at 1 uM after 24 hrs by flow cytometry relative to FKBP12 F36V mutant. Format: cell-based. A digest of the protocol: as §2
The test system of test [27] is NIH3T3. In words: Effect on Shkbp1 mRNA level in mouse NIH3T3 cells at 10 nM after 24 hrs by microarray analysis relative to control. Format: functional. A digest of the protocol:
as §1

In test [28] the test system is NIH3T3. The test can be described thus: Stability of FKBP12 V2A mutant-firefly luciferase fusion protein expressed in NIH3T3 cells assessed as rescue of luminescence at 1 or 10 uM after 24 hrs by dual luciferase reporter assay. In kind it is cell-based. (A reporter such as luciferase makes a cellular process visible.)
Test [29] concerns NIH3T3. The test can be described thus: Effect on Ptpn1 mRNA level in mouse NIH3T3 cells at 10 nM after 24 hrs by microarray analysis relative to control. Format: functional. A digest of the protocol: as §1
For test [30], the system named is NIH3T3. In words: Stability of FKBP12 L106A mutant-C terminus of YFP fusion protein expressed in NIH3T3 cells assessed as mean fluorescence intensity at 1 uM after 24 hrs by flow cytometry. In kind it is cell-based. An outline of the steps:
as §2

Test [31] relates to NIH3T3. The test can be described thus: Effect on Epb4.1l2 mRNA level in mouse NIH3T3 cells at 1 uM after 24 hrs by microarray analysis relative to control. In kind it is functional. An outline of the steps: as §1
The subject of test [32] is NIH3T3. The test is described as §3. In kind it is cell-based. A digest of the protocol: as §4
Test [33] relates to NIH3T3. In words: Prevention of proteasome mediated degradation of FKBP12-YFP fusion protein expressed in mouse NIH3T3 cells at 10 uM.

The source made the active and inactive calls. The rule behind the calls is not given here.

Turning to `CC[C@H](C(=O)N1CCCC[C@H]1C(=O)O[C@H](CCc1ccc(OC)c(OC)c1)c1cccc(OCCN2CCOCC2)c1)c1cc(OC)c(OC)c(OC)c1`, the “fold change (FC)” value in the test with NIH3T3 [1] is reported as -1.7; in the test on NIH3T3 [5], 1.9; with NIH3T3 [14] it was -2.2; in the test on NIH3T3 [17], -11.3; in the test with NIH3T3 [23], -2.1; in the test with NIH3T3 [24], 2.7. Further, the “fold change (FC)” value in the test on NIH3T3 [27] is given as -2.3; with NIH3T3 [29] it was -1.7; in the test with NIH3T3 [31], 2.2. For the same molecule, the result in the test on NIH3T3 [2], with NIH3T3 [4], in the test with NIH3T3 [16] and in the test with NIH3T3 [30] was inactive. Besides, the Kd in [3] was 3 nM; in test [9] it was 2 nM; in [11], 0.4 nM; in test [22], 4 nM; in test [25], 2 nM. In addition, the Stability result in the test with NIH3T3 [6], in the test on NIH3T3 [12], in the test on NIH3T3 [19] and in the test on NIH3T3 [20] was “Stable” throughout. The molecule also displayed a 50% effective concentration (EC50) in [7] of 60 nM. For the same molecule, the outcome in the test with NIH3T3 [8], in the test on NIH3T3 [10], with NIH3T3 [13], in the test with NIH3T3 [15], in the test on NIH3T3 [18] and in the test on NIH3T3 [21] was Active. Moreover, the result in the test with NIH3T3 [26] was Active. For the same molecule, the Activity result in the test with NIH3T3 [28] is “Dose-dependent effect”.

With `CC[C@H](C(=O)N1CCCC[C@H]1C(=O)O[C@H](CCc1ccc(OC)c(OC)c1)c1cccc(OCC(=O)NCC(C)(C)N)c1)c1cc(OC)c(OC)c(OC)c1`, the outcome in the test on NIH3T3 [32] was Active. Moreover, the affinity in [11], expressed as Kd, was 0.9 nM.

Consider `CC[C@H](C(=O)N1CCCC[C@H]1C(=O)O[C@H](CCc1ccc(OC)c(OC)c1)c1cccc(OCC(=O)O)c1)c1cc(OC)c(OC)c(OC)c1`, for which the outcome with NIH3T3 [32] was Active. In test [11], this molecule returned a Kd of 0.4 nM.

Take `CC(=O)N[C@@H](CSC(=O)[C@]1([C@@H](O)C(C)C)NC(=O)[C@H](C)[C@@H]1O)C(=O)O`: in the test with NIH3T3 [33], the outcome was Active.

Consider `CC[C@H](C(=O)N1CCCC[C@H]1C(=O)O[C@H](CCc1ccc(OC)c(OC)c1)c1cccc(OCC(=O)OCCn2ccnn2)c1)c1cc(OC)c(OC)c(OC)c1`, for which the outcome in the test on NIH3T3 [32] was Active. Binding in test [11] was put at a Kd of 0.7 nM.

For orientation: Kd means a measure of binding affinity in units of concentration. What is called EC50 is the concentration that produces a half-maximal response. Low readings indicate a more potent agent, high ones a less potent agent.
